High-throughput results from PubChem.
ARNT TACC3 PPI – disrupts binding between human ARNT and TACC3. AlphaScreen His-ARNT PAS-B/GST-TACC3 binding, luminescence; TACC3 fragment carries E629A point mutation. AID 623870. 0.66% of 390,000 active. inhibition, % at 9.99 µM;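 active = mean inhibition of replicates at least 50% and at least half of replicates each reaching 50%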
CAL PDZ FP-1 – human CAL PDZ-peptide interaction inhibition | inhibition, % at 20 µM | 0.02% of 330,000 active | AID 504414 | Q9HD26 | purified CAL PDZ, TMR-peptide fluorescence polarization, 1 h;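 active = highest replicate inhibition of at least 40%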
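Material: tagged CAL PDZ protein CerCALP, purified; buffer or medium: sodium phosphate/NaCl buffer pH 7.4 with TCEP, IgG, Thesit; also added: fluorescent TMR peptide probe; schedule: 1 h incubation at room temperature before polarization reading; technique: fluorescence polarization from S- and P-plane intensities, G-factor corrected; control set: unlabelled peptide and DMSO controls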
CAL PDZ FP-2 – CAL PDZ (human) peptide binding inhibition; Q9HD26; 0.92% of 300,000 active; purified CAL PDZ, TMR-peptide fluorescence polarization, 1 h; inhibition, % at 24.9 µM;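 active = mean inhibition of at least 30% with at least half of replicates also reaching 30%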
Of the large screens only hits and unclear results are named; the others gave an inactive call. Most compounds without a hit are left out; they make up all but 1.2% or so of the library.

C[C@@H]1CN([C@H](C)CO)C(=O)c2cccc(NS(=O)(=O)c3ccc(Cl)cc3)c2O[C@H]1CN(C)S(=O)(=O)c1ccccc1	none (no result: CAL PDZ FP-1, CAL PDZ FP-2)
COc1ccc(/C(C)=N\NC(=O)C(c2ccncc2)N2CCOCC2)cc1 (stereo not drawn)	none (no result: CAL PDZ FP-2)
O=C(NNC1=C(C(=O)C(F)(F)F)CCC1)c1ccccc1O	ARNT TACC3 PPI 63.2
O=C(N[C@H]1CC[C@H](CC(=O)N2CCc3ccccc3C2)O[C@H]1CO)C1CC1	none (no result: CAL PDZ FP-1, CAL PDZ FP-2)
O=C(Nc1ccc2oc(-c3cccc4ccccc34)nc2c1)c1ncn[nH]1	none
COc1ccc(S(=O)(=O)Nc2ccc3c(c2)C(=O)N([C@H](C)CO)C[C@H](C)[C@@H](CN(C)C(=O)Nc2cccc4ccccc24)O3)cc1	none (no result: CAL PDZ FP-1, CAL PDZ FP-2)
CC(NC(=O)c1ccc(Cn2cc([N+](=O)[O-])cn2)cc1)c1ccccc1 (stereo not drawn)	none
Cc1ccc(S(=O)(=O)N(C)C[C@@H]2Oc3ccc(NC(=O)Cc4cn(C)c5ccccc45)cc3CC(=O)N([C@H](C)CO)C[C@H]2C)cc1	none (no result: CAL PDZ FP-1, CAL PDZ FP-2)
O=C(C[C@H]1CC[C@@H]2[C@H](COC[C@@H](O)CN2S(=O)(=O)c2ccc(Oc3ccccc3)cc2)O1)Nc1ccccc1	none (no result: CAL PDZ FP-1, CAL PDZ FP-2)
O=C(c1ccccc1F)N1C[C@H]2[C@@H](c3ccccc31)[C@H](CO)N2C(=O)c1cccnc1	none (no result: CAL PDZ FP-1, CAL PDZ FP-2)
C[C@H](CO)N1C[C@H](C)[C@H](CN(C)C(=O)Nc2ccc(C(F)(F)F)cc2)Oc2c(cccc2N(C)C)C1=O	none (no result: CAL PDZ FP-1, CAL PDZ FP-2)
O=C1CSC(=S)N1N=Cc1c(O)ccc2ccccc12	ARNT TACC3 PPI 68.2
O=C1C2C3CCC(C3)C2C(=O)N1c1ccc2ccccc2c1 (stereo not drawn)	CAL PDZ FP-2 61.8
C[C@@H]1CN([C@@H](C)CO)C(=O)c2cc(NC(=O)c3ccncc3)ccc2O[C@@H](C)CCCCO[C@H]1CN(C)S(=O)(=O)c1cccs1	none (no result: CAL PDZ FP-1, CAL PDZ FP-2)
CO[C@@H]1CN(C)C(=O)c2cc(NS(=O)(=O)c3cccc(C)c3)ccc2OC[C@H](C)NC[C@H]1C	none (no result: CAL PDZ FP-1, CAL PDZ FP-2)
COc1cc(OC)c2c(-c3ccccc3)cc(=O)oc2c1C(CCN1CCCC(C)C1)c1ccc(N(C)C)cc1 (stereo not drawn)	ARNT TACC3 PPI 45
Cc1cc(C(=O)NNC(=O)c2ccc(C(F)(F)F)cc2)no1	CAL PDZ FP-2 60
CO[C@@H]1CN(C)C(=O)c2cc(NS(=O)(=O)c3cccc(C)c3)ccc2OC[C@@H](C)NC[C@H]1C	ARNT TACC3 PPI 13 (no result: CAL PDZ FP-1, CAL PDZ FP-2)
O=C(N/N=C/c1cc(Br)ccc1O)C(c1ccncc1)N1CCOCC1 (stereo not drawn)	ARNT TACC3 PPI 58
C[C@@H]1CN([C@@H](C)CO)C(=O)Cc2cc(NC(=O)NC3CCCCC3)ccc2O[C@@H]1CN(C)Cc1ccc(C(=O)O)cc1	none (no result: CAL PDZ FP-1, CAL PDZ FP-2)
NC(=O)CC1C(=O)N(c2ccc(Cl)cc2)C(=S)N1NC(=O)c1cccc(F)c1 (stereo not drawn)	CAL PDZ FP-2 62 (no result: CAL PDZ FP-1)
COc1ccc(Nc2nnc(-c3ccc(C(N)=O)cc3)c3ccccc23)cc1	ARNT TACC3 PPI 51 (no result: CAL PDZ FP-2)
CN1CCN(C(=O)c2cc3nc(-c4ccc(F)cc4)cc(C(F)(F)F)n3n2)CC1	none
Cc1cccc(NC(=O)c2ccccc2SCc2ccc(F)cc2)n1	CAL PDZ FP-2 60 (no result: ARNT TACC3 PPI)
CC(=O)N(C1=C(N)C(=O)c2ccccc2C1=O)c1ccccc1	ARNT TACC3 PPI 12
C[C@H]1CN([C@@H](C)CO)C(=O)c2cccc(NS(=O)(=O)c3ccc(F)cc3)c2O[C@H]1CN(C)C(=O)Nc1ccc2c(c1)OCO2	none (no result: CAL PDZ FP-1, CAL PDZ FP-2)
C[C@H](CO)N1C[C@H](C)[C@H](CN(C)CC2CCCCC2)Oc2c(NC(=O)Nc3ccccc3)cccc2C1=O	none (no result: CAL PDZ FP-1, CAL PDZ FP-2)
O=C(CNC(=O)c1ccncc1)N/N=C/c1cc(Br)ccc1O	ARNT TACC3 PPI 46
CCOC(=O)C1CCN(c2nc(C)cc(C)c2C#N)CC1	none
C[C@H]1CN([C@@H](C)CO)C(=O)c2cccc(NS(=O)(=O)c3cccs3)c2O[C@@H]1CN(C)Cc1ccccc1	none (no result: CAL PDZ FP-1, CAL PDZ FP-2)
COc1ccc(-n2nc(C(=O)NCC(=O)N3CCN(c4ccccc4F)CC3)c3ccccc3c2=O)cc1OC	none (no result: CAL PDZ FP-2)
O=C(NCCS(=O)(=O)NC1CCCC1)c1ccc(F)cc1	none
CC(C)c1cn(CC[C@@H]2CC[C@H](NC(=O)Nc3cc(Cl)cc(Cl)c3)[C@@H](CO)O2)nn1	none (no result: CAL PDZ FP-1, CAL PDZ FP-2)
Fc1cccc(CSc2ccc(-c3ccc4c(c3)OCO4)nn2)c1	none
C[C@@H]1CN([C@H](C)CO)C(=O)c2cc(NC(=O)CCCN(C)C)ccc2O[C@@H](C)CCCCO[C@@H]1CN(C)S(=O)(=O)c1ccccc1	none (no result: CAL PDZ FP-1, CAL PDZ FP-2)
O=C1C2C3C=CC(C3)C2C(=O)N1c1ccc2ccccc2c1 (stereo not drawn)	none
COc1ccc(NC(=O)N(C)C[C@@H]2Oc3ccc(NC(=O)CCCCCC(=O)Nc4ccccc4N)cc3CC(=O)N([C@@H](C)CO)C[C@H]2C)cc1	none (no result: CAL PDZ FP-1, CAL PDZ FP-2)
CCC(C)NC(=O)CC(c1ccccc1)c1cc(C)ccc1O (stereo not drawn)	CAL PDZ FP-2 33.9
CC1(C)CC(CC(=O)O)CC(C)(C)N1	none
C/C(=N\NC(=S)NC1CCCCC1)c1c(F)cccc1F	CAL PDZ FP-2 44
O=C(C[C@@H]1C=C[C@H](NS(=O)(=O)c2ccccc2F)[C@H](CO)O1)NCCCN1CCOCC1	none (no result: CAL PDZ FP-1, CAL PDZ FP-2)
O=C(O)c1ccc(S(=O)(=O)N2CCCc3ccccc32)cc1	none
